In publication PMC4887403 (Bioorganic & medicinal chemistry letters, 2016):

Key:
[1] = test system: asexual parasites of the chloroquine-sensitive 3D7 strain of P. falciparum; assay: asexual blood stage assay; format: cell-based; settings: Plasmodium falciparum, 3D7, read-out: asexual activity (IC50, text)
Method in brief: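 Asexual blood-stage parasites of chloroquine-sensitive P. falciparum 3D7 are tested with test compound in an 11-point dose-response, in duplicate. Each run includes a positive control and a DMSO negative control.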

HepG2 cells = assay: HepG2 cell viability; format: cell-based; settings: highest concentration tested 46 µM
Method in brief: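 HepG2 cells are incubated with test compound to measure general cytotoxicity as cell viability. The assay uses an 11-point dose-response in duplicate, with a positive control and a DMSO negative control.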

malaria transmission = settings: mouse model; cited from earlier work

IC50 [1] | SMILES | other results
< 100 nM | Cn1c(=O)n(-c2cccc(C(F)(F)F)c2)c2c3cc(-c4ccc(N)cc4)ccc3ncc21 [Compound 35] | –
< 100 nM | Cn1c(=O)n(-c2cccc(C(F)(F)F)c2)c2c3cc(-c4cccc(N)c4)ccc3ncc21 [Compound 37] | –
– | Cn1c(=O)n(-c2ccc(C#N)cc2)c2c3cc(-c4ccc(N)nc4)ccc3ncc21 [Compound 60] | HepG2 cytotoxicity (HepG2 cells): no measurable HepG2 cytotoxicity
– | Nc1ccc(-c2ccc3ncc4ccc(=O)n(-c5cccc(C(F)(F)F)c5)c4c3c2)cn1 [Torin 2] | efficacy for blocking malaria transmission (malaria transmission): efficacy for blocking malaria transmission in a mouse model
